Published values from different studies.
Lines come from different studies, so protocols differ.
Target: Serine/threonine-protein kinase TAO2 (TAOK2, Homo sapiens, UniProt Q9UL54)
Residues used in one study (Q9UL54 1-1235): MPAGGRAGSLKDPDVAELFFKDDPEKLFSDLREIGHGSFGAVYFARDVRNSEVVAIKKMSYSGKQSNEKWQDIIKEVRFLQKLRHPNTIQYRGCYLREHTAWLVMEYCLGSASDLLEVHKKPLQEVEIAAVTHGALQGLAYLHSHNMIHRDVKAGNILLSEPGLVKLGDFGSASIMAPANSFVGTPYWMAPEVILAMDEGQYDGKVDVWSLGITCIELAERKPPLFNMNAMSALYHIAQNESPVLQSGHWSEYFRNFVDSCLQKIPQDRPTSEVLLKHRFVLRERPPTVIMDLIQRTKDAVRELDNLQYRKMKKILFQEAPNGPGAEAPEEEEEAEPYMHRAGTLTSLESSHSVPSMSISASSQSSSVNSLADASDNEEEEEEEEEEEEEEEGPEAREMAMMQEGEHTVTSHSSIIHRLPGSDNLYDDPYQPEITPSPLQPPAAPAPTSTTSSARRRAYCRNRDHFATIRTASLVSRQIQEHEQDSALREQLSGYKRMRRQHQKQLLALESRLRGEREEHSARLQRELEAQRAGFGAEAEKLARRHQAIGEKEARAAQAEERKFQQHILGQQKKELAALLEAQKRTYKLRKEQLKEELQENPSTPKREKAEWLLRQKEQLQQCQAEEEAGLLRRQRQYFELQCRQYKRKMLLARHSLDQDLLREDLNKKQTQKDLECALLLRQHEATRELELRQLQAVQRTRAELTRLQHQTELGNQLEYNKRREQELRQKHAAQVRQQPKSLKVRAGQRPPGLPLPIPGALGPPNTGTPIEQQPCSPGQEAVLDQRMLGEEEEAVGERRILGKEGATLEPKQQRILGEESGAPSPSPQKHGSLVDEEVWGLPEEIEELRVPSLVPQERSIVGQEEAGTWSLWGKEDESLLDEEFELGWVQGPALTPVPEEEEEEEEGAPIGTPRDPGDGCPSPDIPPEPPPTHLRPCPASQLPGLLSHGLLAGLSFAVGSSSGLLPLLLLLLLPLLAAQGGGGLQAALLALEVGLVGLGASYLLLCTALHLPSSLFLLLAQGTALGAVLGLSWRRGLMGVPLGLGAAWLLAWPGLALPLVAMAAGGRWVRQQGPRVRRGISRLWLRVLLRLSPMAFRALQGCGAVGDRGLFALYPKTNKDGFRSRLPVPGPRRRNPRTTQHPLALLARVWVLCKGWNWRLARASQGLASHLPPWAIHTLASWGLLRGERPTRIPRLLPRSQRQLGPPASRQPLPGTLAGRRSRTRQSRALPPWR

SMILES | test | conditions | remaining binding [%]
O=S(=O)(NC1CCC(c2cc(F)ccc2F)(S(=O)(=O)c2ccc(Cl)cc2)CC1)C(F)(F)F (stereo not shown) | cell-free assay, competition with immobilised ligand | 1 µM | 100
C[C@@H](c1ccc(-n2cnc3c(N)ncnc32)cc1)N1CCc2nn(C)c(Cc3ccccc3)c2C1=O | binding, competition with immobilised ligand | 0.1 µM | 70
O=C(c1ccc(Nc2ncc(Cl)c(-c3ccc(Cl)s3)n2)cc1)N1CCC(N2CCCC2)CC1 | binding, competition with immobilised ligand | 1 µM | 65
CCc1ccccc1C(=O)Nc1n[nH]c2c(C)c(F)c(C3C(C#N)=C(C)N(C)C(C)=C3C#N)cc12 | cell-free assay, competition with immobilised ligand | 1 µM | 96
N[C@H]1CCN(c2nccc(-c3cnn4ncccc34)n2)C1 | binding | 1 µM | 52
COc1cnc(Nc2cccc(S(N)(=O)=O)c2)nc1N1CCN(c2ccccc2)C(=O)C1 | binding, competition with immobilised ligand | 1 µM | 95
O=C(NCC1CCOCC1)c1n[nH]cc1NC(=O)c1c(F)cccc1F | binding, competition with immobilised ligand | 1 µM | 100
Nc1ncc2c(n1)-c1c([nH]c3ccc(C#CC4CC4)cc13)CCCC2 | binding, competition with immobilised ligand | 1 µM | 90
O=C(O)[C@H]1[C@H](Cn2nnc3ccccc3c2=O)CC[C@@H]1C(=O)c1ccc(OCCC2CCOCC2)cc1 | cell-free assay, competition with immobilised ligand | 1 µM | 100
O=C(NCCCN1CCOCC1)c1ccc(Nc2ncc(Cl)c(-c3ccc(Cl)s3)n2)cc1 | binding, competition with immobilised ligand | 1 µM | 69
CNCc1ccccc1-c1csc([C@H](C)Nc2nc(C)nc3cc(OC)c(OC)cc23)c1 | cell-free assay, competition with immobilised ligand | 1 µM | 90
CCN1CCN(Cc2ccc(C(=O)Nc3ccc(C)c(Oc4ccc5c(c4)CC(=O)N5)c3)cc2C(F)(F)F)CC1 | binding, competition with immobilised ligand | 1 µM | 100
COc1ccnn2ncc(-c3ccnc(N(C)C)n3)c12 | binding | 1 µM | 85
Cn1nc(C(=O)NCc2ccc(C(=O)O)cc2)cc1-c1ccc2[nH]ccc2c1 | cell-free assay, competition with immobilised ligand | 0.1 µM | 82
CN(C)c1nccc(-c2cnc3ncccn23)n1 | binding | 1 µM | 76
CCOC(=O)c1cc2cc(-c3cc(C(=O)NCc4ccc(C(=O)O)cc4)nn3C)ccc2[nH]1 | cell-free assay, competition with immobilised ligand | 0.1 µM | 90
CC1CCCN1c1nccc(-c2cnn3ncccc23)n1 (stereo not shown) | binding | 1 µM | 100
C=CC(=O)N1CCC(C(=O)NCC(=O)N2CCN(c3nc(-c4cnc(N)nc4C(F)F)nc(N4CCOCC4)n3)CC2)CC1 | binding, competition with immobilised ligand | 1 µM | 72
Cc1cnn2ncc(-c3ccnc(N(C)C)n3)c2c1 | binding | 1 µM | 94
Cc1cc(NC(=O)c2cccc(S(F)(F)(F)(F)F)c2)cc(-n2ccn3nc(-c4cccnc4)cc23)c1 | cell-free assay, competition with immobilised ligand | 1 µM | 91.3
CN(C)c1ncc(F)c(-c2cnn3ncccc23)n1 | binding | 1 µM | 79
O=C(c1ccc(Nc2ncc(Cl)c(-c3cc4ccccc4s3)n2)cc1)N1CCC(N2CCCC2)CC1 | binding, competition with immobilised ligand | 1 µM | 66
